According to PMC10243129 (Proceedings of the National Academy of Sciences of the …, 2023):

What was measured:
human MCM•cob(II)alamin [1] = biological target: T1, human MCM•cob(II)alamin (Homo sapiens, UniProt P22033); test: Metabolite binding to MCM•cob
T1 sequence (P22033 33-750): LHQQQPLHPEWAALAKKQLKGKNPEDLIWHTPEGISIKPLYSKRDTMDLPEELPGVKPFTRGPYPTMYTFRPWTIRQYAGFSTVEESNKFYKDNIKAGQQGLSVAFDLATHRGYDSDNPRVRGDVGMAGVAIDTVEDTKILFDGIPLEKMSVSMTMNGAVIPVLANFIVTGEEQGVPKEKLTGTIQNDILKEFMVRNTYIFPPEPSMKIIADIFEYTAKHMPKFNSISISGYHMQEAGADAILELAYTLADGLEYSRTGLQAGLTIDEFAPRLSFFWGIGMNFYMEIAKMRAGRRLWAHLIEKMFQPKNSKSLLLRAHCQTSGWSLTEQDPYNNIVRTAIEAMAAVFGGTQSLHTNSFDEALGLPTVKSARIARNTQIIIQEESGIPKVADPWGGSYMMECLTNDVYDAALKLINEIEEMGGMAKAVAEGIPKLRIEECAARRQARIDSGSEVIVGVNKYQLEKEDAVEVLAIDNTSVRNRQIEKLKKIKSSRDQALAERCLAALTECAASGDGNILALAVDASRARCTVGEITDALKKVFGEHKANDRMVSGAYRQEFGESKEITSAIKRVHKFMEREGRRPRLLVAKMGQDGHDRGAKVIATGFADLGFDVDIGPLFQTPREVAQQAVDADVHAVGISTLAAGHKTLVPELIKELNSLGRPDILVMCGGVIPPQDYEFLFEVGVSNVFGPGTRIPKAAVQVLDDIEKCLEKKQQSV
Summary of the method: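 Cob(II)alamin was made by photolysis of 1.2 mM AdoCbl (stock) in anaerobic water and quantified with ε474 9.2 cm⁻¹ mM⁻¹. Work was done in an anaerobic chamber (<0.2 ppm O₂) with 40 µM cob(II)alamin and 20 µM MCM dimer in Buffer A at 20 °C. For the screen, metabolites were added at 5 mM and spectra recorded after 15 min. For Kd, metabolite was titrated, A460 read after 10 min, and data fitted to a quadratic binding equation.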

human MCM, CblA and ATR = biological target: T2, human MCM, CblA and ATR (Homo sapiens, UniProt P22033); test: CblA-dependent cob; format: biochemical; details: cob(II)alamin transfer MCM to ATR, anaerobic, 25 °C, 5 mM ADP or 0.5 mM M-CoA
T2 sequence (P22033 33-750): T1 sequence (P22033 33-750)
Summary of the method: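 Recombinant human MCM, CblA and ATR expressed in E. coli. Metabolite (ADP or M-CoA) was added to the MCM solution. A464 was followed for 20 min; transfer extent came from Δε464 5.6 cm⁻¹ mM⁻¹, and kobs from a single-exponential fit.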

human MCM = biological target: T3, human MCM (Homo sapiens, UniProt P22033); test: Kinetics of human MCM•cob; format: biochemical; details: absence of ligands, in air, 25 °C
T3 sequence (P22033 33-750): T1 sequence (P22033 33-750)
Summary of the method: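 The MCM•cob(II)alamin sample (40 µM cob(II)alamin, 20 µM MCM dimer) was prepared in anaerobic Buffer A at pH 7.5. Oxidation was started by twofold dilution with aerobic buffer. H₂OCbl formation was followed as the rise in absorbance at 350 nm versus time, giving kobs.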

human ATR = biological target: T4, human ATR (Homo sapiens, UniProt Q96EY8); test: ATP-triggered release of AdoCbl from ATR into solution; format: biochemical; details: ATR•AdoCbl without PPPi, confirmed after separation with a 10 kDa cutoff filter
T4 sequence (Q96EY8 33-250): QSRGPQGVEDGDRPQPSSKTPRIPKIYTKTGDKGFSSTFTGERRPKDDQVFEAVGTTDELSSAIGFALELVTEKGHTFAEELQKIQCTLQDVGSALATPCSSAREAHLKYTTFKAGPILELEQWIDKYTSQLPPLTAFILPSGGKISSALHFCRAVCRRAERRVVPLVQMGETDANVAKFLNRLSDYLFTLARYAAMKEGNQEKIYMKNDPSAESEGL

[2] = biological target: T5, Mycobacterium tuberculosis MCM (Mycobacterium tuberculosis, UniProt P9WJK5); test: Kinetics of M. tuberculosis MCM•cob; format: biochemical; details: in air
T5 sequence (P9WJK5 1-750): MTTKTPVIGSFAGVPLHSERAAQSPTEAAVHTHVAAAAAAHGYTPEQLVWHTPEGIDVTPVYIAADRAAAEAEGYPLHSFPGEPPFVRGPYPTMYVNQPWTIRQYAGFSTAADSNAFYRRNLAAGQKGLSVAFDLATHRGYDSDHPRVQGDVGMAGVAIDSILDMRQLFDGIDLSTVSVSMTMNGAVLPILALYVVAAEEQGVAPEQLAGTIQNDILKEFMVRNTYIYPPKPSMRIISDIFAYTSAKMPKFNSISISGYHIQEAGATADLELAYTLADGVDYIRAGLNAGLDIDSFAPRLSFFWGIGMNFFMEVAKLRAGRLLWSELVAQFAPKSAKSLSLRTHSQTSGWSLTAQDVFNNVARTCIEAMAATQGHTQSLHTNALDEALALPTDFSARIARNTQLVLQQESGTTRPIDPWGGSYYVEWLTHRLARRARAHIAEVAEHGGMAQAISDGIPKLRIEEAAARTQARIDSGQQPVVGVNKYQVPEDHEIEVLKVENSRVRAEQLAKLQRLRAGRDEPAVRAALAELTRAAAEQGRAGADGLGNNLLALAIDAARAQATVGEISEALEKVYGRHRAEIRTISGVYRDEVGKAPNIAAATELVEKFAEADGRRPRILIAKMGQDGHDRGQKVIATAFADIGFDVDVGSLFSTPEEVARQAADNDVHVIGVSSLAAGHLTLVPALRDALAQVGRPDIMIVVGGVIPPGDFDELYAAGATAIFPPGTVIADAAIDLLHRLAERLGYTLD
T5 sequence (P9WJK7 1-615 partner): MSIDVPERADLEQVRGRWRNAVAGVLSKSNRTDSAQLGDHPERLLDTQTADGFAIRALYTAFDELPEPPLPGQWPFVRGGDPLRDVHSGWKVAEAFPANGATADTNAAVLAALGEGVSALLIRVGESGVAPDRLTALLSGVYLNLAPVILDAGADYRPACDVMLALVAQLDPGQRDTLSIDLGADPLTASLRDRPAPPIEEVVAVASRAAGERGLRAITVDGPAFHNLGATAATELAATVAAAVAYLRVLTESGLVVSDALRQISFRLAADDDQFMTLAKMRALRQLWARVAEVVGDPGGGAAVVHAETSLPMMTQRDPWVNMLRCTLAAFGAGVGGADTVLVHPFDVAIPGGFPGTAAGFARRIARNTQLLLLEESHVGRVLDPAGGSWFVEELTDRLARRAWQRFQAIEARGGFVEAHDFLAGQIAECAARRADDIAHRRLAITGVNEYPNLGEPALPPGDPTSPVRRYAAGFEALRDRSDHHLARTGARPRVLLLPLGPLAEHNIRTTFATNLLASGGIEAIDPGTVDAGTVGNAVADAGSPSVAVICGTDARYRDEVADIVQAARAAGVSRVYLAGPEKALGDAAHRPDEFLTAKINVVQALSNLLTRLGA

human MCM•cob(II)alamin [3] = biological target: T1, human MCM•cob(II)alamin; test: Stopped-flow spectroscopy of ADP/ATP binding to MCM•cob
Summary of the method: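 Anaerobic stopped-flow with diode-array detection was run at 25 °C. MCM•cob(II)alamin was preformed from 80 µM cob(II)alamin and 40 µM MCM dimer (stock) in Buffer A for 10 min, then rapidly mixed with 0.25–2.5 mM ADP or ATP. A460 traces were fitted to a single exponential for kobs. kon came from linear regression of kobs on metabolite concentration, and koff from titration Kd and kon.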

ATR = details: PPPi on ATR ternary product complex; ref [14]; cited from earlier work

Row | SMILES | Kd (human MCM•cob(II)alamin [1]) [µM] | Rate of transfer (kobs) (human MCM, CblA and ATR) [min⁻¹] | also measured
1 | CC(C)(COP(=O)(O)OP(=O)(O)OC[C@H]1O[C@@H](n2cnc3c(N)ncnc32)[C@H](O)[C@@H]1OP(=O)(O)O)[C@@H](O)C(=O)NCCC(=O)NCCS [CoA, Coenzyme A] | 118 ± 13 | 0.92 ± 0.06 | –
2 | C/C1=C2/[N-][C@H]([C@H](CC(N)=O)[C@@]2(C)CCC(=O)NC[C@@H](C)OP(=O)([O-])O[C@H]2[C@@H](O)[C@@H](n3cnc4cc(C)c(C)cc43)O[C@@H]2CO)[C@]2(C)N=C(/C(C)=C3N=C(/C=C4N=C1[C@@H](CCC(N)=O)C\4(C)C)[C@@H](CCC(N)=O)[C@]\3(C)CC(N)=O)[C@@H](CCC(N)=O)[C@]2(C)CC(N)=O.[Co+2] [cob(II)alamin] | – | – | kobs of oxidation of MCM-bound cob(II)alamin to H2OCbl (human MCM): 0.08 min⁻¹
3 | C[C@H]1O[C@@H](n2cnc3c(N)ncnc32)[C@H](O)[C@@H]1O [5′-dAdo, 5′-deoxyadenosine] | 4.2 ± 2.1 | – | –
4 | Nc1ncnc2c1ncn2[C@@H]1O[C@H](COP(=O)(O)OP(=O)(O)OP(=O)(O)O)[C@@H](O)[C@H]1O [ATP, adenosine triphosphate] | 30 ± 5 | – | AdoCbl released from ATR into solution (human ATR): 40%
5 | Nc1ncnc2c1ncn2[C@@H]1O[C@H](COP(=O)(O)OP(=O)(O)O)[C@@H](O)[C@H]1O [ADP, adenosine diphosphate] | 44 ± 4.2 | 0.24 ± 0.01 | Effect on oxidation of cob(II)alamin bound to M. tuberculosis MCM [2]: prevented; fold higher kon of ADP versus ATP (human MCM•cob(II)alamin [3]; ADP vs ATP): ~ 100 fold; rate of ADP binding relative to oxidation of cob(II)alamin on MCM (human MCM•cob(II)alamin [3]; assuming a cellular ADP concentration of 6 mM): ~ 600 fold
6 | O=P(O)(O)OP(=O)(O)OP(=O)(O)O [PPPi, sodium triphosphate pentabasic] | – | – | Kd (ATR): < 0.4 µM
